Measured values as given in ChEMBL document CHEMBL1126715, “Synthesis and tissue distribution of (m-[125I]iodobenzyl)trozamicol ([125I]MIBT): potential radioligand for mapping central cholinergic innervation” (J Med Chem, 1993).

How the values were obtained:
[1] = Ratio of tissue distribution between rat brain and blood after 5 min; assay type: ADME, organism-based; settings: brain and blood
In short: (§1)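 Male Wistar rats (200-350 g) under ether anesthesia, iv radiotracer (3-5 μCi in 0.1 mL 50% aqueous ethanol). At 5, 30, 60, 180 min blood taken by cardiac puncture, animal killed by cardiectomy; organs weighed, γ-counted against 1:100 injected-dose dilution; % injected dose/g tissue; brain/blood ratio.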

Rattus norvegicus [2] = species on record: Rattus norvegicus; experiment: Tissue distribution in rat lung after 5 minutes (n=3); assay type: ADME, organism-based; settings: in vivo
In short: (§2)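 Male Wistar rats (200-350 g) under ether anesthesia; radiotracer (3-5 μCi in 0.1 mL 50% aqueous ethanol) given iv. At 5, 30, 60 and 180 min, blood was drawn by cardiac puncture and animals were killed by cardiectomy. Organs were weighed and γ-counted against a 1:100 dilution of the injected dose. Results are given as % injected dose/g tissue; ratios are taken between tissue levels.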

Rattus norvegicus [3] = species on record: Rattus norvegicus; experiment: Effect of vesamicol on the accumulation in rat brain [0.51 (0.45-0.66)]; assay type: ADME, organism-based; settings: in vivo
In short: (§3)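 Male Wistar rats (n = 4/group) given iv vehicle (100 μL 50% aqueous EtOH) or dl-vesamicol (1.01 μmol/kg); 15 min later iv radiotracer (2.0 μCi in 100 μL 50% aqueous EtOH); killed 30 min post-tracer. Blood by cardiac puncture, organs weighed and γ-counted vs 1:100 injected-dose dilution; % dose/g tissue (range); tissue/blood ratios.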

Rattus norvegicus [4] = species on record: Rattus norvegicus; experiment: Ratio of tissue distribution between rat brain and blood after 60 min; assay type: ADME, organism-based; settings: 1 h; in short: as §2
Rattus norvegicus [5] = species on record: Rattus norvegicus; experiment: Tissue distribution in rat brain after 30 minutes (n=3); assay type: ADME, organism-based; settings: in vivo, 0.5 h; in short: as §2
Rattus norvegicus [6] = species on record: Rattus norvegicus; experiment: Tissue distribution in rat spleen after 180 minutes (n=3); assay type: ADME, organism-based; settings: in vivo, 3 h; in short: as §2
Rattus norvegicus [7] = species on record: Rattus norvegicus; experiment: Ratio of effect haloperidol on regional distribution between rat brain caudate and cortex; assay type: ADME, organism-based; settings: in vivo
Rattus norvegicus [8] = species on record: Rattus norvegicus; experiment: Tissue distribution in rat gonads after 30 minutes (n=3); assay type: ADME, organism-based, Gonad; settings: in vivo, 0.5 h; in short: as §2
Rattus norvegicus [9] = species on record: Rattus norvegicus; experiment: Tissue distribution in rat heart after 180 minutes (n=3); assay type: ADME, organism-based; settings: in vivo, 3 h; in short: as §2
Rattus norvegicus [10] = species on record: Rattus norvegicus; experiment: Tissue distribution in rat kidney after 5 minutes (n=3); assay type: ADME, organism-based; settings: in vivo; in short: as §2
Rattus norvegicus [11] = species on record: Rattus norvegicus; experiment: Ratio of regional kinetics between rat brain caudate and cerebellum at 30 minutes; assay type: ADME, organism-based; settings: in vivo, 0.5 h
In short: (§4)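 Male Wistar rats (n = 4/group) under ether anesthesia, iv (+)-[125I]MIBT (2 μCi in 100 μL 50% aqueous EtOH); killed at 30, 120, 180 min. Brains partially frozen, dissected into striatum, cerebellum, cortex and remainder; radioactivity counted, % dose/g vs injected-dose dilutions; caudate/cortex and caudate/cerebellum ratios.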

Rattus norvegicus [12] = species on record: Rattus norvegicus; experiment: Effect of 4-aminobenzovesamicol on the regional distribution of compound in the remainder of rat brain (n=4) [0.21 (0.17-0.23)]; assay type: ADME, organism-based; settings: in vivo
Rattus norvegicus [13] = species on record: Rattus norvegicus; experiment: Tissue distribution in rat blood after 30 minutes (n=3); assay type: ADME, organism-based; settings: in vivo, 0.5 h; in short: as §2
Rattus norvegicus [14] = species on record: Rattus norvegicus; experiment: Ratio of regional kinetics between rat brain caudate and cortex at 180 minutes; assay type: ADME, organism-based; settings: in vivo, 3 h; in short: as §4
Rattus norvegicus [15] = species on record: Rattus norvegicus; experiment: Effect of vesamicol on the accumulation in rat heart [0.25 (0.21-0.30)]; assay type: ADME, organism-based; settings: in vivo
In short: (§5)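 Male Wistar rats. Pretreatment at t = 0 was iv vehicle (50% aqueous EtOH) or iv dl-vesamicol (1.01 μmol/kg). At 15 min, iv [125I]tracer (2.0 μCi in 100 μL 50% aqueous EtOH) was given; rats were killed 30 min later. Tissues were weighed and γ-counted, and values expressed as % injected dose/g; n = 4 per group.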

Rattus norvegicus [16] = species on record: Rattus norvegicus; experiment: Effect of vesamicol on the accumulation in rat thyroid [1.77 (1.47-1.93)]; assay type: ADME, organism-based, Thyroid gland; settings: in vivo; in short: as §5
Rattus norvegicus [17] = species on record: Rattus norvegicus; experiment: Tissue distribution in rat spleen after 30 minutes (n=3); assay type: ADME, organism-based; settings: in vivo, 0.5 h; in short: as §2
Rattus norvegicus [18] = species on record: Rattus norvegicus; experiment: Tissue distribution in rat lung after 180 minutes (n=3); assay type: ADME, organism-based; settings: in vivo, 3 h
In short: (§6)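 Male Wistar rats (200-350 g) under ether, iv [125I]tracer (3-5 μCi in 0.1 mL 50% aqueous EtOH). At 5, 30, 60 or 180 min, blood taken by cardiac puncture and the rat killed by cardiectomy. Organs weighed and γ-counted against 1:100 dilutions of the injected dose; results in % injected dose/g, with range.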

Rattus norvegicus [19] = species on record: Rattus norvegicus; experiment: Effect of haloperidol on the regional distribution of compound in the remainder of rat brain (n=4) [0.33 (0.28-0.40)]; assay type: ADME, organism-based; settings: in vivo
Rattus norvegicus [20] = species on record: Rattus norvegicus; experiment: Effect of vesamicol on the accumulation in rat liver [2.01 (1.65-3.34)]; assay type: ADME, organism-based; settings: in vivo; in short: as §3
Rattus norvegicus [21] = species on record: Rattus norvegicus; experiment: Tissue distribution in rat lung after 30 minutes (n=3); assay type: ADME, organism-based; settings: in vivo, 0.5 h; in short: as §2
Rattus norvegicus [22] = species on record: Rattus norvegicus; experiment: Regional kinetics in the rat cerebellum at 180 minutes; assay type: ADME, organism-based; settings: in vivo, 3 h
In short: (§7)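 Male Wistar rats (n = 4 per time point) under ether received (+)-radiotracer iv (2 μCi in 100 μL 50% aqueous EtOH). They were killed at 30, 120 or 180 min. Brains were partially frozen and dissected into striatum, cerebellum, cortex and remainder. Regions were γ-counted against injected-dose dilutions and expressed as % injected dose/g tissue.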

Rattus norvegicus [23] = species on record: Rattus norvegicus; experiment: Ratio of tissue distribution between rat heart and blood after 60 min; assay type: ADME, organism-based; settings: other tissue, 1 h; in short: as §2
Rattus norvegicus [24] = species on record: Rattus norvegicus; experiment: Ratio of tissue distribution between rat brain and blood after 180 min; assay type: ADME, organism-based; settings: 3 h; in short: as §1
Rattus norvegicus [25] = species on record: Rattus norvegicus; experiment: Effect of vesamicol on the accumulation in rat gonads [0.15 (0.14-0.15)]; assay type: ADME, organism-based; settings: in vivo; in short: as §3
Rattus norvegicus [26] = species on record: Rattus norvegicus; experiment: Effect of vesamicol on the accumulation in rat muscle [0.16 (0.15-0.20)]; assay type: ADME, organism-based, Muscle tissue; settings: in vivo; in short: as §5
Rattus norvegicus [27] = species on record: Rattus norvegicus; experiment: Regional kinetics in the rat brain caudate-putamen at 30 minutes; assay type: ADME, organism-based; settings: in vivo, 0.5 h; in short: as §7
Rattus norvegicus [28] = species on record: Rattus norvegicus; experiment: Tissue distribution in rat muscle after 180 minutes (n=3); assay type: ADME, organism-based; settings: in vivo, 3 h; in short: as §2
Rattus norvegicus [29] = species on record: Rattus norvegicus; experiment: Effect of 4-aminobenzovesamicol on the regional distribution of compound in the rat cerebellum (n=4) [0.12 (0.10-0.13)]; assay type: ADME, organism-based; settings: in vivo
Rattus norvegicus [30] = species on record: Rattus norvegicus; experiment: Effect of vesamicol on the accumulation in rat blood [0.05 (0.04-0.06)]; assay type: ADME, organism-based; settings: in vivo; in short: as §3
Rattus norvegicus [31] = species on record: Rattus norvegicus; experiment: Effect of vesamicol on the accumulation in rat kidney [1.76 (1.55-2.08)]; assay type: ADME, organism-based; settings: in vivo; in short: as §3
[32] = Ratio of tissue distribution between rat heart and blood after 5 min; assay type: ADME, organism-based; settings: heart and blood; in short: as §2
Rattus norvegicus [33] = species on record: Rattus norvegicus; experiment: Tissue distribution in rat heart after 30 minutes (n=3); assay type: ADME, organism-based; settings: in vivo, 0.5 h; in short: as §6
Rattus norvegicus [34] = species on record: Rattus norvegicus; experiment: Tissue distribution in rat liver after 60 minutes (n=3); assay type: ADME, organism-based; settings: in vivo, 1 h; in short: as §2
Rattus norvegicus [35] = species on record: Rattus norvegicus; experiment: Ratio of effect haloperidol on regional distribution between rat brain caudate and cerebellum; assay type: ADME, organism-based; settings: in vivo
Rattus norvegicus [36] = species on record: Rattus norvegicus; experiment: Tissue distribution in rat brain after 180 minutes (n=3); assay type: ADME, organism-based; settings: in vivo, 3 h; in short: as §6
Rattus norvegicus [37] = species on record: Rattus norvegicus; experiment: Tissue distribution in rat gonads after 60 minutes (n=3); assay type: ADME, organism-based, Gonad; settings: in vivo, 1 h; in short: as §6
Rattus norvegicus [38] = species on record: Rattus norvegicus; experiment: Tissue distribution in rrat heart after 60 minutes (n=3); assay type: ADME, organism-based; settings: in vivo, 1 h; in short: as §2
Rattus norvegicus [39] = species on record: Rattus norvegicus; experiment: Tissue distribution in rat muscle after 30 minutes (n=3); assay type: ADME, organism-based; settings: in vivo, 0.5 h; in short: as §6

O[C@@H]1CCN(Cc2cccc([125I])c2)C[C@H]1N1CCC(c2ccccc2)CC1 (stereo in doubt; (+))
Kp at 5 min [1]: 2.33
Dose/g (Rattus norvegicus [2]): 3.67%
Dose/g (Rattus norvegicus [3]): 0.3%
Ratio (Rattus norvegicus [4]): 3.08
Dose/g (Rattus norvegicus [5]): 0.36%
Dose/g (Rattus norvegicus [6]): 0.44%
Ratio (Rattus norvegicus [7]): 4.82
Dose/g (Rattus norvegicus [8]): 0.15%
Dose/g (Rattus norvegicus [9]): 0.1%
Dose/g (Rattus norvegicus [10]): 2.25%
Ratio (Rattus norvegicus [11]): 1.2
Dose/g (Rattus norvegicus [12]): 0.15%
Dose/g (Rattus norvegicus [13]): 0.12%
Ratio (Rattus norvegicus [14]): 1.93
Dose/g (Rattus norvegicus [15]): 0.24%
Dose/g (Rattus norvegicus [16]): 2.02%
Dose/g (Rattus norvegicus [17]): 1.07%
Dose/g (Rattus norvegicus [18]): 0.39%
Dose/g (Rattus norvegicus [19]): 0.17%
Dose/g (Rattus norvegicus [20]): 1.93%
Dose/g (Rattus norvegicus [21]): 1.21%
Dose/g (Rattus norvegicus [22]): 0.17%
Ratio (Rattus norvegicus [23]): 1.7
Ratio (Rattus norvegicus [24]): 2.35
Dose/g (Rattus norvegicus [25]): 0.15%
Dose/g (Rattus norvegicus [26]): 0.13%
Dose/g (Rattus norvegicus [27]): 0.64%
Dose/g (Rattus norvegicus [28]): 0.08%
Dose/g (Rattus norvegicus [29]): 0.11%
Dose/g (Rattus norvegicus [30]): 0.05%
Dose/g (Rattus norvegicus [31]): 0.91%
Kp at 5 min [32]: 4.68
Dose/g (Rattus norvegicus [33]): 0.26%
Dose/g (Rattus norvegicus [34]): 1.91%
Ratio (Rattus norvegicus [35]): 10.97
Dose/g (Rattus norvegicus [36]): 0.15%
Dose/g (Rattus norvegicus [37]): 0.17%
Dose/g (Rattus norvegicus [38]): 0.15%
Dose/g (Rattus norvegicus [39]): 0.16%
